Source: ChEMBL document CHEMBL1123571, “[(6,7-Dichlorobenzo[b]thien-5-yl)oxy]acetic acids and 1,1-dioxides. 1. A structurally novel class of diuretics with hypotensive activity” (1987)
Values joined by “and” are separate entries in the source; they are usually repeats but may differ in a detail not shown here. Equal values may be shown once.

Experiments:
Rattus norvegicus [1] = assay: Hypotensive activity was determined in Spontaneously hypertensive rats (SHR) and peak decrease in systolic blood pressure on third day,2h post administration of 30 mg/kg oral dose was determined; format: functional, Artery
Outline: (§1)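 Okamoto-Aoki spontaneously hypertensive rats were dosed orally every day with compound suspended in distilled water with Tween 80. Systolic BP was taken by tail-cuff plethysmography on day 1 (predose, 2 h), day 3 (predose, 2 h) and day 5 (predose, 2 and 4 h). The value is the peak fall at day 3, 2 h postdose, ± SEM. Four rats were used in the screen and 4–8 per dose in dose-response.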

Rattus norvegicus [2] = assay: Hypotensive activity was determined in Spontaneously hypertensive rats (SHR) and initial blood pressure was determined at 10 mg/kg oral dose; format: functional
Rattus norvegicus [3] = assay: Hypotensive activity was determined in Spontaneously hypertensive rats (SHR) and peak decrease in systolic blood pressure on third day,2h post administration of 10 mg/kg oral dose was determined; format: functional, Artery; outline: as §1
Rattus norvegicus [4] = assay: Hypotensive activity was determined in Spontaneously hypertensive rats (SHR) and initial blood pressure was determined at 30 mg/kg oral dose; format: functional
Rattus norvegicus [5] = assay: Hypotensive activity was determined in Spontaneously hypertensive rats (SHR) and initial blood pressure was determined at 50 mg/kg oral dose; format: functional
Rattus norvegicus [6] = assay: Hypotensive activity was determined in Spontaneously hypertensive rats (SHR) and peak decrease in systolic blood pressure on third day,2h post administration of 50 mg/kg oral dose was determined; format: functional, Artery; outline: as §1
Mus musculus [7] = assay: Diuretic activity in saline loaded mice, activity is expressed as the sodium present in urine as mean milli equivalent/kg per 5 hr at 64 mg/kg oral dose; format: functional
Outline: (§2)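 Male CD-1 mice (18–24 g), 10 per treatment group, housed five per metabolic cage. Compound was given orally in 1% saline at 10 mL/kg, with a vehicle control group. Pooled urine was analysed for sodium by flame photometry. Values are mean mequiv/kg over 0–5 h.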

Mus musculus [8] = assay: Compound was tested for diuretic activity in saline loaded mice, activity is expressed as the sodium present in urine as mean milli equivalent/kg per 5 hr at 16 mg/kg oral dose; format: functional; outline: as §2
Mus musculus [9] = assay: Compound was tested for diuretic activity in saline loaded mice, activity is expressed as the sodium present in urine as mean milli equivalent/kg per 5 hr at 32 mg/kg oral dose; format: functional; outline: as §2
Rattus norvegicus [10] = assay: Hypotensive activity was determined in Spontaneously hypertensive rats (SHR) and initial blood pressure was determined at 3 mg/kg oral dose; format: functional
Rattus norvegicus [11] = assay: Hypotensive activity was determined in Spontaneously hypertensive rats (SHR) and peak decrease in systolic blood pressure on third day,2h post administration of 3 mg/kg oral dose was determined; format: functional, Artery; outline: as §1
Rattus norvegicus [12] = organism: Rattus norvegicus; assay: Initial blood pressure before treatment; format: functional
Outline: (§3)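 Grollman renal hypertension (one kidney, one wrap) in male Sprague-Dawley rats. Under pentobarbital (50 mg/kg ip) the right kidney was removed and silk sutures were tied around both poles of the left kidney. After 3 weeks, rats with systolic BP >150 mmHg were selected. Oral dosing followed. Systolic BP was measured by tail-cuff plethysmography as day/hour readings, and the change was taken against the initial pressure.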

Rattus norvegicus [13] = assay: Hypotensive activity after 10 mg/kg oral dose in rats (Change in blood pressure after treatment (day/hours)); format: functional; outline: as §3
Mus musculus [14] = assay: Compound was tested for diuretic activity in saline loaded mice, activity is expressed as the sodium present in urine as mean milli equivalent/kg per 5 hr at 128 mg/kg oral dose; format: functional; outline: as §2
Rattus norvegicus [15] = assay: Hypotensive activity was determined in Spontaneously hypertensive rats (SHR) and peak decrease in systolic blood pressure on third day,2h post administration of 25 mg/kg oral dose was determined; format: functional, Artery; outline: as §1
Rattus norvegicus [16] = assay: Hypotensive activity was determined in Spontaneously hypertensive rats (SHR) and initial blood pressure was determined at 25 mg/kg oral dose; format: functional
Rattus norvegicus [17] = assay: Hypotensive activity was determined in Spontaneously hypertensive rats (SHR) and peak decrease in systolic blood pressure on third day,2h post administration of 1 mg/kg oral dose was determined; format: functional, Artery; outline: as §1
Rattus norvegicus [18] = assay: Hypotensive activity was determined in Spontaneously hypertensive rats (SHR) and initial blood pressure was determined at 1 mg/kg oral dose; format: functional
Rattus norvegicus [19] = assay: Hypotensive activity after 50 mg/kg oral dose in rats (Change in blood pressure after treatment (day/hours)); format: functional; outline: as §3
Rattus norvegicus [20] = organism: Rattus norvegicus; assay: Change in blood pressure (Initial blood pressure- Post drug blood pressure); format: functional; outline: as §3

Structure (SMILES) | Initial blood pressure (Rattus norvegicus [5]) [mmHg] | Change in BP (Rattus norvegicus [6]) [mmHg] | mequiv of Na+/kg (Mus musculus [7]) | other results
CCCCc1cc2cc(OCC(=O)O)c(Cl)c(Cl)c2s1 | 173 | -47 | 0.88 0-5h | Change in BP (Rattus norvegicus [1]): -16 mmHg; Initial blood pressure (Rattus norvegicus [2]): 171 mmHg; Change in BP (Rattus norvegicus [3]): -17 mmHg; Initial blood pressure (Rattus norvegicus [4]): 173 mmHg
CC(C)c1cc2cc(OCC(=O)O)c(Cl)c(Cl)c2s1 | 179 | -41 | 2.52 0-5h | Change in BP (Rattus norvegicus [1]): -32 mmHg; Initial blood pressure (Rattus norvegicus [2]): 178 mmHg; Change in BP (Rattus norvegicus [3]): -14 mmHg; Initial blood pressure (Rattus norvegicus [4]): 195 mmHg; mequiv of Na+/kg (Mus musculus [8]): 1.24 0-5h; mequiv of Na+/kg (Mus musculus [9]): 1.64 0-5h
CC1=C(C)S(=O)(=O)c2c1cc(OCC(=O)O)c(Cl)c2Cl | 165 | -17 | 0.92 0-5h | 
Cc1sc2c(Cl)c(Cl)c(OCC(=O)O)cc2c1C | 192 | -37 | 0.13 0-5h | 
CCC(=O)c1cc2cc(OCC(=O)O)c(Cl)c(Cl)c2s1 | 173 | -1 | 1.18 0-5h | 
O=C(O)COc1cc2c(c(Cl)c1Cl)S(=O)(=O)C(C1CCCC1)=C2 | 180 | -17 | 1.79 0-5h | 
O=C(O)COc1cc2c(c(Cl)c1Cl)S(=O)(=O)C(C1CCCCC1)=C2 | 202 | -43 | 1.25 0-5h | Change in BP (Rattus norvegicus [1]): -30 mmHg; Initial blood pressure (Rattus norvegicus [4]): 167 mmHg; Initial blood pressure (Rattus norvegicus [10]): 187 mmHg; Change in BP (Rattus norvegicus [11]): -32 mmHg
CCCC1=Cc2cc(OCC(=O)O)c(Cl)c(Cl)c2S1(=O)=O |  |  | 3.13 0-5h | Initial blood pressure (Rattus norvegicus [12]): 166 mmHg; Post drug blood pressure (Rattus norvegicus [13]): 135 mmHg and 156 mmHg and 153 mmHg and 167 mmHg; Change in BP (Rattus norvegicus [1]): -64 mmHg; Initial blood pressure (Rattus norvegicus [4]): 202 mmHg; Initial blood pressure (Rattus norvegicus [10]): 205 mmHg; Change in BP (Rattus norvegicus [11]): -52 mmHg; mequiv of Na+/kg (Mus musculus [14]): 4.99 0-5h; mequiv of Na+/kg (Mus musculus [8]): 1.06 0-5h; mequiv of Na+/kg (Mus musculus [9]): 1.79 0-5h
CC(C)Cc1cc2cc(OCC(=O)O)c(Cl)c(Cl)c2s1 | 176 | 4 | 1.29 0-5h | 
CCc1cc2cc(OCC(=O)O)c(Cl)c(Cl)c2s1 |  |  | 2.07 0-5h | Change in BP (Rattus norvegicus [15]): -13 mmHg; Initial blood pressure (Rattus norvegicus [2]): 185 mmHg; Change in BP (Rattus norvegicus [3]): -21 mmHg; Initial blood pressure (Rattus norvegicus [16]): 176 mmHg; mequiv of Na+/kg (Mus musculus [8]): 0.74 0-5h; mequiv of Na+/kg (Mus musculus [9]): 1.51 0-5h
CC1=Cc2cc(OCC(=O)O)c(Cl)c(Cl)c2S1(=O)=O | 180 | -25 | 4.34 0-5h | mequiv of Na+/kg (Mus musculus [14]): 6.36 0-5h; mequiv of Na+/kg (Mus musculus [8]): 1.33 0-5h; mequiv of Na+/kg (Mus musculus [9]): 2.11 0-5h
Cc1csc2c(Cl)c(Cl)c(OCC(=O)O)cc12 | 203 | -12 | 0.8 0-5h | 
CCCc1cc2cc(OCC(=O)O)c(Cl)c(Cl)c2s1 | 181 | -1 | 1.74 0-5h | 
O=C(O)COc1cc2cc(CO)sc2c(Cl)c1Cl | 199 | -5 | 1.23 0-5h | 
CCC1=Cc2cc(OCC(=O)O)c(Cl)c(Cl)c2S1(=O)=O | 213 | -8 | 3.35 0-5h | mequiv of Na+/kg (Mus musculus [14]): 6.51 0-5h; mequiv of Na+/kg (Mus musculus [8]): 0.66 0-5h; mequiv of Na+/kg (Mus musculus [9]): 1.84 0-5h
O=C(O)COc1cc2cc(C3CCCC3)sc2c(Cl)c1Cl | 193 | -31 | 1.3 0-5h | 
CCCCC1=Cc2cc(OCC(=O)O)c(Cl)c(Cl)c2S1(=O)=O | 185 | -24 | 2.42 0-5h | 

Structure (SMILES) | Initial blood pressure (Rattus norvegicus [5]) [mmHg] | Change in BP (Rattus norvegicus [6]) [mmHg] | mequiv of Na+/kg (Mus musculus [7]) | other results
CC(O)C1=Cc2cc(OCC(=O)O)c(Cl)c(Cl)c2S1(=O)=O (stereo unspecified) | 176 | -9 | 0.43 0-5h | 
Cc1cc2cc(OCC(=O)O)c(Cl)c(Cl)c2s1 | 215 | -51 | 1.16 0-5h | Change in BP (Rattus norvegicus [17]): -42 mmHg; Initial blood pressure (Rattus norvegicus [2]): 196 mmHg; Change in BP (Rattus norvegicus [3]): -33 mmHg; Initial blood pressure (Rattus norvegicus [18]): 177 mmHg; Initial blood pressure (Rattus norvegicus [10]): 173 mmHg; Change in BP (Rattus norvegicus [11]): -37 mmHg
CCC(O)c1cc2cc(OCC(=O)O)c(Cl)c(Cl)c2s1 (stereo unspecified) | 166 | -22 | 3.89 0-5h | 
O=C(O)COc1cc2c(c(Cl)c1Cl)S(=O)(=O)C=C2 | 201 | -3 | 0.33 0-5h | 
O=C(O)COc1cc2cc(C3CCCCC3)sc2c(Cl)c1Cl | 178 | 2 | 1.6 0-5h | 
O=C(O)COc1ccc(C(=O)c2cccs2)c(Cl)c1Cl [TICRYNAFEN] | 200 | -14 | 3.31 0-5h | 
O=C(O)COc1cc2c(c(Cl)c1Cl)S(=O)(=O)C1=C2CCCC1 | 179 | -8 | 0 0-5h | 
C=C(CC)C(=O)c1ccc(OCC(=O)O)c(Cl)c1Cl [ETHACRYNIC ACID] |  |  | 4.14 0-5h | 
CC(C)(O)c1cc2cc(OCC(=O)O)c(Cl)c(Cl)c2s1 | 193 | -25 | 4.4 0-5h | mequiv of Na+/kg (Mus musculus [14]): 6.24 0-5h; mequiv of Na+/kg (Mus musculus [8]): 0.53 0-5h; mequiv of Na+/kg (Mus musculus [9]): 2.21 0-5h
O=C(O)COc1cc2ccsc2c(Cl)c1Cl | 201 | 2 | 1 0-5h | 
CC(O)c1cc2cc(OCC(=O)O)c(Cl)c(Cl)c2s1 (stereo unspecified) | 183 | -7 | 2.86 0-5h | 
O=C(O)COc1cc2c3c(sc2c(Cl)c1Cl)CCCC3 | 177 | -12 | 0.45 0-5h | 
CC(C)CC1=Cc2cc(OCC(=O)O)c(Cl)c(Cl)c2S1(=O)=O | 176 | -14 | 3.24 0-5h | 
CC(=O)c1cc2cc(OCC(=O)O)c(Cl)c(Cl)c2s1 | 199 | -28 | 1.16 0-5h | 
CC(C)C1=Cc2cc(OCC(=O)O)c(Cl)c(Cl)c2S1(=O)=O | 192 | -33 | 2.58 0-5h | mequiv of Na+/kg (Mus musculus [14]): 5.32 0-5h; mequiv of Na+/kg (Mus musculus [9]): 0.88 0-5h
NS(=O)(=O)c1cc2c(cc1Cl)NCNS2(=O)=O [HYDROCHLOROTHIAZIDE] | 188 | -26 |  | Initial blood pressure (Rattus norvegicus [12]): 168 mmHg; Post drug blood pressure (Rattus norvegicus [19]): 156 mmHg and 133 mmHg and 148 mmHg and 150 mmHg; Delta blood pressure (Rattus norvegicus [20]): -18 mmHg [middle of 4 runs]
